Test results taken from paper PMC6237275 (Chemical science, 2013).
Residues, ends and D or L forms follow the SMILES beside them.

How the values were obtained:
[1] = test system: MDA-MB-453 cells; assay: Microinjection and time-lapse video microscopy, MDA-MB-453; assay type: cell-based; conditions: microinjected 50 μM
[2] = test system: lactate dehydrogenase; assay: Lactate dehydrogenase activity; assay type: biochemical; conditions: at concentrations of up to 100 μM
[3] = test system: MCF-7 cells; assay: Time-lapse video microscopy, peptide in medium, MCF-7; assay type: cell-based
How it was run: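 Cell-penetrating peptide or TAT alone goes into the medium of asynchronous MCF-7 cultures, imaged by time-lapse microscopy every 30 min for 65 h. Each cell's first mitosis is scored for abnormality (prolonged rounding, failed cytokinesis, death), with time in mitosis per cell. Total cell number increase is taken over the first 48 h. Fisher's exact test; experiments repeated at least twice.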

[4] = molecular target: CtBP1 (His–CtBP1) (Homo sapiens, UniProt Q13363); assay: FRET-based CtBP1/NADH-binding assay
[5] = test system: GST–CtBP1 / His–CtBP1; assay: GST pull down assay; assay type: biochemical; conditions: presence of NADH; 50 mM Tris–HCl pH 7.2 pull-down buffer
How it was run: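 Recombinant GST-CtBP1 and His-CtBP1 are expressed in E. coli and purified on glutathione or nickel resin, with 30 min 0.25 mM pyruvate on-resin to oxidize bound NADH. 10 mg mL−1 bacterial lysate blocks nonspecific binding.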

[6] = test system: CtBP1 homodimerization (CtBP1 fused to 434 repressor); assay: CtBP1 reverse two-hybrid system; assay type: cell-based; conditions: for Target (homodimerization disrupted in RTHS): CtBP1 and CtBP2 RTHS, SICLOPPS; for Rank (top 3 CtBP1/CtBP2 inhibitors identified by SICLOPPS): ranked by drop spotting, CtBP1/CtBP2 RTHS
How it was run: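 E. coli reverse two-hybrid hosts carry SICLOPPS cyclic peptide library plasmids; only clones whose peptide disrupts CtBP homodimerization survive on selective media. For CtBP1, 104 surviving colonies were picked, and their plasmids were isolated and retransformed into the CtBP1 RTHS. For drop-spotting, 2.5 μL of serial cell dilutions go onto selective plates with and without […].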

[7] = test system: CtBP2 homodimerization (CtBP2 fused to 434 repressor); assay: CtBP2 reverse two-hybrid system; assay type: cell-based; conditions: arabinose-induced peptide production; 50 μM IPTG; minimal (selective) media
[8] = test system: MCF-7 cells; assay: Microinjection and time-lapse video microscopy, MCF-7; assay type: cell-based
How it was run: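 MCF-7 cells are synchronized 48 h in 0.1% FCS, then released with 10% serum. At 20 h post-release, cells are microinjected in PBS with 70 kDa FITC-dextran (1 μg μL−1) plus peptide (50 μM) or GST-fusion protein (1 μg μL−1). Controls are FITC-dextran alone or non-injected cells. Time-lapse images every 30 min; first mitosis scored for abnormality and duration. Fisher's exact test.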

[9] = test system: colon cancer cells; conditions: ref [36]; cited from earlier work
[10] = test system: breast cancer cells; conditions: ref [31]; cited from earlier work
[11] = test system: CtBPs; conditions: high concentrations of MTOB; ref [37]; cited from earlier work
[12] = test system: His–CtBP1; assay: Size exclusion chromatography of His–CtBP1; assay type: biochemical; conditions: increasing concentrations of NADH; Superdex 200, PBS
[13] = test system: CtBP1/CtBP2 dimerization (CFP–CtBP1, YFP–CtBP2) in COS-7 cells; assay: CtBP cellular compartmentalization assay; assay type: cell-based; conditions: 100 μM
How it was run: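 COS-7 cells transfected with CFP–CtBP1 (pSCFP3A-based) and YFP–CtBP2 (pSYFP2-based) expression vectors. Test compound as TAT conjugate (100 μM) or 100 μM TAT added to medium. Expression and co-localization were imaged by fluorescence microscopy, and cells were scored by line analysis for cytoplasmic CFP–CtBP1, with cell numbers counted. Fisher's exact test on contingency tables versus TAT-treated cells.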

[14] = test system: MCF-7 cells; assay: Micronuclei assay, MCF-7; assay type: cell-based; conditions: up to 100 μM TAT; 48 h; >400 cells scored
How it was run: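 Peptides are added to the medium of asynchronous MCF-7 cultures, and cells are fixed after 48 h for micronuclei counting, with >400 cells scored per point. Data are mean ± SEM of triplicate wells from a representative of at least two independent experiments. One-way ANOVA with Tukey's post hoc test.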

CSCC[C@@H]1NC(=O)[C@H](CCCNC(=N)N)NC(=O)[C@H](C(C)C)NC(=O)[C@H](C(C)C)NC(=O)[C@H]([C@@H](C)O)NC(=O)[C@H](Cc2c[nH]c3ccccc23)NC(=O)CNC(=O)[C@H](CO)NC(=O)[C@H](Cc2ccc(O)cc2)NC1=O [CP61] (cyclo(GWTVVRMYS))
Length of time in mitosis (in words) ([1]; MDA-MB-453 (Fig. 8b)): did not affect the length of time MDA-MB-453 cells spent in mitosis | Percentage of mitoses that were aberrant (in words) ([1]; MDA-MB-453, P > 0.05 compared to control-injected): did not significantly affect the percentage of mitoses that were aberrant | Effect on activity of lactate dehydrogenase [2]: no effect | Concentration inhibiting the cellular function of CtBPs ([3]; in cells (discussion summary)): 50 µM | Reduction of NADH-dependent FRET signal (CtBP1–NADH interaction) ([4]; excitation 285 nm, emission 425 nm, 300 nM His–CtBP1, room temperature): reduced upon addition of CP61, in a dose-dependent manner | Mechanism of inhibition of NADH-binding ([4]; maximum FRET signal at saturating NADH reduced in a CP61-dependent manner): allosteric mechanism for inhibition of NADH-binding | Disruption of NADH-dependent association between GST–CtBP1 and His–CtBP1 [5]: disrupted | Target (homodimerization disrupted in RTHS) [6]: CtBP1/CtBP2 | Survival on selective media / disruption of CtBP1 homodimerization ([6]; arabinose-induced peptide production, 50 μM IPTG, minimal (selective) media): Restoration of growth with arabinose | Rank (top 3 CtBP1/CtBP2 inhibitors identified by SICLOPPS) [6]: 1 | Survival on selective media / disruption of CtBP2 homodimerization [7]: Restoration of growth with arabinose | Mitoses that were aberrant ([8]; microinjected 50 μM, MCF-7, control-injected 10.2%, P < 0.0001 (Fig. 8a)): 50.8% | Mean length of time in mitosis ([8]; microinjected 50 μM, MCF-7, control-injected 1.9 h (Fig. 8b)): 4 h

CSCCC(=O)C(=O)O [MTOB, 2-keto-4-methylthiobutyrate]
Repression of pro-apoptotic gene BIK [9]: reverse the repression of the pro-apoptotic gene BIK in colon cancer cells | Repression of multiple CtBP-targeted genes [10]: reverse the repression of multiple CtBP-targeted genes in breast cancer cells | Recruitment of CtBPs to target promoters [11]: inhibiting the recruitment of CtBPs to target promoters

NC(=O)C1=CN([C@@H]2O[C@H](COP(=O)(O)OP(=O)(O)OC[C@H]3O[C@@H](n4cnc5c(N)ncnc54)[C@H](O)[C@@H]3O)[C@@H](O)[C@H]2O)C=CC1 [NADH]
Monomer to dimer shift of CtBP1 [12]: shifted to a peak corresponding to dimeric CtBP1 in a dose-dependent manner

GRKKRRQRRRPPQ [TAT]
Increase in cell numbers ([3]; 50 μM, 48 hours): 111% | Nuclear co-localization of CtBPs [13]: showed the expected co-localization with YFP–CtBP2 in the nucleus | Cells containing micronuclei [14]: Approximately 7%

GST–CtBP^DD: construct encoding the central dimerization domain (110–359) of CtBP2
Cells with aberrant mitosis phenotype ([8]; protein injected at 1 μg μL−1 in PBS, MCF-7 (Fig. 7e)): 45% | Time in mitosis (in words) ([8]; protein injected at 1 μg μL−1 in PBS, MCF-7 (Fig. 7f)): increased the time in mitosis, in line with that observed in CP61-treated cells

SGW PLSTWY (head to tail) [CP68]
Target (homodimerization disrupted in RTHS) [6]: CtBP1/CtBP2 | Rank (top 3 CtBP1/CtBP2 inhibitors identified by SICLOPPS) [6]: 2

SGW RLIRLY (head to tail) [CP65]
Target (homodimerization disrupted in RTHS) [6]: CtBP1/CtBP2 | Rank (top 3 CtBP1/CtBP2 inhibitors identified by SICLOPPS) [6]: 3
